What was measured:
Homo sapiens [1] = assay: Half life in chronic hepatitis B virus infected patient assessed as (1-((2-amino-9H-purin-9-yl)methyl)cyclopropoxy)me at 120 mg, po administered as single dose by LC-MS analysis; assay type: ADME, organism-based; conditions: in vivo
Method in brief: (§1)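 CHB patients given LB80380 orally once daily for 4 weeks. Plasma was sampled on day 1 and at steady state (weeks 2–4), predose and 0.5, 1, 2, 3, 4, 6, 8 and 24 h postdose. LB80331 was measured by validated LC-MS/MS (LLOQ 5 ng/ml). Terminal-phase apparent t1/2 came from noncompartmental analysis and was flagged if extrapolated AUC exceeded 20% of AUC0-24.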

Homo sapiens [2] = assay: AUC (0 to infinity) in chronic hepatitis B virus infected patient assessed as (1-((2-amino-9H-purin-9-yl)methyl)cyclopropoxy)me at 120 mg, po administered as single dose by LC-MS analysis; assay type: ADME, organism-based, Plasma; parameters: dose 120 mg, time infinity, route oral; conditions: in vivo
Method in brief: (§2)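 CHB patients (HBsAg/HBeAg positive), six per dose cohort, given a first oral dose on day 1. Plasma sampled at baseline. Analysis by validated LC-MS/MS after protein precipitation with a stable-isotope internal standard; LLOQ 5 ng/ml for LB80331. Noncompartmental analysis gives Cmax and AUC0-∞.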

Plasma [3] = assay: AUC (0 to infinity) in CD-1 mouse plasma assessed as (1-((2-amino-9H-purin-9-yl)methyl)cyclopropoxy)me at 30 mg/kg, po administered as single dose by LC-MS analysis; assay type: ADME, organism-based; parameters: time infinity, dose 30 mg/kg, route oral; conditions: in vivo
Method in brief: (§3)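 Male CD-1 mice given a single oral dose in 100% PEG 400. Samples extracted with perchloric acid and neutralized with ammonium bicarbonate. One aliquot assayed for the free analyte; the other treated with calf intestinal phosphatase to give the total including di-/triphosphates. Analysis by LC-MS/MS.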

Liver [4] = assay: Cmax in CD-1 mouse liver assessed as (1-((2-amino-9H-purin-9-yl)methyl)cyclopropoxy)me at 30 mg/kg, po administered as single dose by LC-MS analysis; assay type: ADME, organism-based; parameters: dose 30 mg/kg, route oral; conditions: in vivo; method in brief: as §3
Homo sapiens [5] = assay: Tmax in chronic hepatitis B virus infected patient assessed as (1-((2-amino-9H-purin-9-yl)methyl)cyclopropoxy)me at 30 mg, po qd for 4 weeks by LC-MS analysis; assay type: ADME, organism-based; conditions: in vivo, 672 h
Method in brief: (§4)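 Daily oral LB80380 was given to CHB patients over 4 weeks. Blood was drawn on day 1 and at steady state (weeks 2–4), predose and 0.5–24 h postdose. Plasma LB80331 (LLOQ 5 ng/ml) and LB80317 (LLOQ 10 ng/ml) were measured by LC-MS/MS after protein-precipitation extraction. Tmax was taken by noncompartmental analysis.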

Plasma [6] = assay: Cmax in CD-1 mouse plasma assessed as (1-((2-amino-9H-purin-9-yl)methyl)cyclopropoxy)me at 30 mg/kg, po administered as single dose by LC-MS analysis; assay type: ADME, organism-based; parameters: dose 30 mg/kg, route oral; conditions: in vivo; method in brief: as §3
Homo sapiens [7] = assay: Half life in chronic hepatitis B virus infected patient assessed as (1-((2-amino-9H-purin-9-yl)methyl)cyclopropoxy)me at 30 mg, po qd for 4 weeks by LC-MS analysis; assay type: ADME, organism-based; conditions: in vivo, 672 h; method in brief: as §1
Homo sapiens [8] = assay: Tmax in high fat diet fed healthy human assessed as (1-((2-amino-9H-purin-9-yl)methyl)cyclopropoxy)me assessed as (1-((2-amino-9H-purin-9-yl)methyl)cyclopropoxy)me at 60 mg, po administered as single dose by LC-MS analysis; assay type: ADME, organism-based; conditions: in vivo
Method in brief: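 Healthy subjects received a single oral 60-mg dose after a high-fat breakfast or after an overnight fast. Plasma LB80331 was assayed by validated LC-MS/MS (LLOQ 5 ng/ml; intra- and interassay precision and accuracy <10%). Tmax was obtained by noncompartmental analysis.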

Homo sapiens [9] = assay: Tmax in chronic hepatitis B virus infected patient assessed as (1-((2-amino-9H-purin-9-yl)methyl)cyclopropoxy)me at 30 mg, po administered as single dose by LC-MS analysis; assay type: ADME, organism-based; conditions: in vivo; method in brief: as §4
Liver [10] = assay: Tmax in CD-1 mouse liver assessed as di- and triphosphates of (1-((2-amino-9H-purin-9-yl)methyl)cyclopropoxy)me at 30 mg/kg, po administered as single dose by LC-MS analysis; assay type: ADME, organism-based; parameters: dose 30 mg/kg, route oral; conditions: in vivo
Method in brief: (§5)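 Male CD-1 mice received 30 mg/kg orally in 100% PEG 400. Plasma and snap-frozen liver were taken from 3 mice per time point at 1, 2, 4, 6, 10, 24 and 36 h. Samples were extracted with perchloric acid and neutralized with ammonium bicarbonate. Free LB80331/LB80317 was measured directly by LC-MS/MS; total, including di- and triphosphates, was measured after calf intestinal phosphatase treatment.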

Homo sapiens [11] = assay: Oral clearance in chronic hepatitis B virus infected patient assessed as (1-((2-amino-9H-purin-9-yl)methyl)cyclopropoxy)me at 240 mg, po qd for 4 weeks by LC-MS analysis; assay type: ADME, organism-based; conditions: in vivo, 672 h
Method in brief: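 Oral LB80380 was given once daily for 4 weeks to CHB patients. Plasma LB80331 was quantified by validated LC-MS/MS after protein precipitation, with stable-isotope internal standard, at baseline and steady state (weeks 2–4), 0–24 h postdose. Noncompartmental CL/F was calculated as dose (adjusted for LB80380/LB80331 molecular weights) divided by AUC (AUC0-∞ single dose; AUC0-24 steady state).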

Homo sapiens [12] = assay: Half life in chronic hepatitis B virus infected patient assessed as (1-((2-amino-9H-purin-9-yl)methyl)cyclopropoxy)me at 30 mg, po administered as single dose by LC-MS analysis; assay type: ADME, organism-based; conditions: in vivo; method in brief: as §1
Homo sapiens [13] = assay: Cmax in chronic hepatitis B virus infected patient assessed as (1-((2-amino-9H-purin-9-yl)methyl)cyclopropoxy)me at 120 mg, po qd for 4 weeks by LC-MS analysis; assay type: ADME, organism-based; parameters: dose 120 mg, route oral; conditions: in vivo, 672 h
Method in brief: (§6)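 CHB patients, oral once daily for 4 weeks. Plasma sampled at steady state (weeks 2–4), predose and at 0.5, 1, 2, 3, 4, 6, 8 and 24 h postdose. LB80331 measured by validated LC-MS/MS (LLOQ 5 ng/ml) after protein precipitation with a stable-isotope internal standard. Cmax by noncompartmental analysis.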

Homo sapiens [14] = assay: Cmax in chronic hepatitis B virus infected patient assessed as (1-((2-amino-9H-purin-9-yl)methyl)cyclopropoxy)me at 120 mg, po administered as single dose by LC-MS analysis; assay type: ADME, organism-based; parameters: dose 120 mg, route oral; conditions: in vivo; method in brief: as §2
Liver [15] = assay: Tmax in CD-1 mouse liver assessed as (1-((2-amino-9H-purin-9-yl)methyl)cyclopropoxy)me at 30 mg/kg, po administered as single dose by LC-MS analysis; assay type: ADME, organism-based; parameters: dose 30 mg/kg, route oral; conditions: in vivo; method in brief: as §5
Homo sapiens [16] = assay: Ratio of AUC (0 to infinity) in high fat diet fed healthy human to AUC (0 to infinity) in fasted healthy human assessed as (1-((2-amino-9H-purin-9-yl)methyl)cyclopropoxy)me at 60 mg, po administered as single dose by LC-MS analysis; conditions: in vivo
Homo sapiens [17] = assay: Cmax in chronic hepatitis B virus infected patient assessed as (1-((2-amino-9H-purin-9-yl)methyl)cyclopropoxy)me at 30 mg, po qd for 4 weeks by LC-MS analysis; assay type: ADME, organism-based; parameters: dose 30 mg, route oral; conditions: in vivo, 672 h; method in brief: as §6

t1/2 (Homo sapiens [1]): 3 h | AUC (Homo sapiens [2]): 4374 ng·h/mL | AUC (Plasma [3]): 17 µM·h | Cmax (Liver [4]): 44 µM | Tmax (Homo sapiens [5]): 2 h | Cmax (Plasma [6]): 6 µM | t1/2 (Homo sapiens [7]): 2.5 h | Tmax (Homo sapiens [8]): 4 h | Tmax (Homo sapiens [9]): 1.5 h | Tmax (Liver [10]): 1 h | CL/F (Homo sapiens [11]): 416 mL/min | t1/2 (Homo sapiens [12]): 2.5 h | Cmax (Homo sapiens [13]): 696 ng/mL | Cmax (Homo sapiens [14]): 805 ng/mL | Tmax (Liver [15]): 1 h | Ratio AUC (Homo sapiens [16]): 1.1 | Cmax (Homo sapiens [17]): 192 ng/mL
SMILES: Nc1ncc2ncn(CC3(OCP(=O)(O)O)CC3)c2n1 [BESIFOVIR]

From ChEMBL document CHEMBL1649179, “Pharmacokinetics of LB80331 and LB80317 following oral administration of LB80380, a new antiviral agent for chronic hepatitis B (CHB), in healthy adult subjects, CHB patients, and mice” (Antimicrob Agents Chemother, 2009)
